The source of these data is ChEMBL document CHEMBL1165965, “Synthesis and structure-activity relationships of 1,2,3,4-tetrahydropyrido[2,3-b]pyrazines as potent and selective inhibitors of the anaplastic lymphoma kinase” (Bioorg Med Chem, 2010).

The target of test [1] is T1, Ankyrin repeat and protein kinase domain-containing protein 1 (Homo sapiens) (UniProt Q8NFD2).
T1 sequence (whole entry): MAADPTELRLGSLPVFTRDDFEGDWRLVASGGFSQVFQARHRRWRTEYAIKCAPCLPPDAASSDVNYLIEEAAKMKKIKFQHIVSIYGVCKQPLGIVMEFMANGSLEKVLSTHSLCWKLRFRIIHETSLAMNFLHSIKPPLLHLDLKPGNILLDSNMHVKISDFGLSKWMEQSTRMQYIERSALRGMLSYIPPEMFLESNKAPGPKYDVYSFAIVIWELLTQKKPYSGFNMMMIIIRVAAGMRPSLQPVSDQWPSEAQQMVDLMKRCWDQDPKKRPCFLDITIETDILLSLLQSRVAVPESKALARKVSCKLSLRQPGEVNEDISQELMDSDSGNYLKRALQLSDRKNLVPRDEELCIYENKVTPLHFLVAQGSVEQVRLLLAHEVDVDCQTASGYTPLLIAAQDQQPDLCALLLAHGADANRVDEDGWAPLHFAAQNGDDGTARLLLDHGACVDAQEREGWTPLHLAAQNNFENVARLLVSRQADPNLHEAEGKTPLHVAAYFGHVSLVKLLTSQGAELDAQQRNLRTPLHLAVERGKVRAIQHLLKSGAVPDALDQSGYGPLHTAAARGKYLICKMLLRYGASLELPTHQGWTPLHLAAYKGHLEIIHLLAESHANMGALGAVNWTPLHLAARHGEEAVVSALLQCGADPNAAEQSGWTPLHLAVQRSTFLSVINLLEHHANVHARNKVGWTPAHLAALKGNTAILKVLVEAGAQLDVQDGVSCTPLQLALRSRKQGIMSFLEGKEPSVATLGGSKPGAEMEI
Kind of test: Inhibition of ANKK1 at 1 uM.

The target in test [2] is Cyclin-dependent kinase 9 (Homo sapiens) (UniProt P50750). Kind of test: Inhibition of CDK9 at 1 uM.
Sequence of Cyclin-dependent kinase 9 (Homo sapiens) (P50750 whole entry): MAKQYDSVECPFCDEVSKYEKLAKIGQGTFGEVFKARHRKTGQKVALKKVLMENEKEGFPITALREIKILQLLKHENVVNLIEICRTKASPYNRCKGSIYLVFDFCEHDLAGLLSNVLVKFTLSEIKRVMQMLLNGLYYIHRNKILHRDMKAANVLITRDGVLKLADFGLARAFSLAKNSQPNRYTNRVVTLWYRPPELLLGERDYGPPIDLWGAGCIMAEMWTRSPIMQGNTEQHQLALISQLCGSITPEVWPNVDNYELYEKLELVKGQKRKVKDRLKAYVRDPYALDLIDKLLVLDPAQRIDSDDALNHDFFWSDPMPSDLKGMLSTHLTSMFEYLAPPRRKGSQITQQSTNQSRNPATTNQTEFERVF
Test [3] can be described thus: Inhibition of FLT3 ITD mutant at 1 uM. An outline of the steps: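 Single-concentration screen on the Ambit KINOMEscan platform, run against a panel of 250–400 kinases. Per-kinase inhibition was also summarized as S(90), the fraction of kinases inhibited by more than 90%.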
The target of test [4] is Calcium/calmodulin-dependent protein kinase type 1D (Homo sapiens) (UniProt Q8IU85). Kind of test: Inhibition of CAMK1D at 1 uM. The gist of the method:
(§1)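 Ambit KINOMEscan screen at a single concentration across a 250–400 kinase panel, recorded as percent inhibition. Selectivity was expressed as S(90), the fraction of kinases inhibited >90%.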

Test [5] deals with Activin receptor type-2B (Homo sapiens) (UniProt Q13705). Kind of test: Inhibition of ACVR2B at 1 uM. The gist of the method: as §1
Sequence of Activin receptor type-2B (Homo sapiens) (Q13705 whole entry): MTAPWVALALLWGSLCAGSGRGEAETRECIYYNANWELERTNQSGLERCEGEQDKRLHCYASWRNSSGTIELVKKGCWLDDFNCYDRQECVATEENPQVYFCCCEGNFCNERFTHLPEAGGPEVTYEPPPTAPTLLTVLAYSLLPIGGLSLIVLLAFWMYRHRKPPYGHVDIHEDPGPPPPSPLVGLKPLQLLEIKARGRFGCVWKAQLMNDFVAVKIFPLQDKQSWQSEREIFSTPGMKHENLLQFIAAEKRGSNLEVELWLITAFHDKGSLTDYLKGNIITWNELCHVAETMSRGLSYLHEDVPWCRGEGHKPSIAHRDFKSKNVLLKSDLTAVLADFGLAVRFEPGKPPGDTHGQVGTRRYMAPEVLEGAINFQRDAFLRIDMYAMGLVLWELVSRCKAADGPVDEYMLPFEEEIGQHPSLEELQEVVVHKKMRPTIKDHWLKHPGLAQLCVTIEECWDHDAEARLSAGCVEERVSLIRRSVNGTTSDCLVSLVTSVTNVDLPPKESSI
The target of test [6] is Epidermal growth factor receptor (Homo sapiens) (UniProt P04626+P00533+Q15303+P21860). Kind of test: Inhibition of EGFR S752-I759del mutant at 1 uM. It is filed as protein assay. The gist of the method:
(§2)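 Single-concentration screen using Ambit Bioscience KINOMEscan technology across a panel of 250–400 kinases. Per-kinase inhibition from this screen was summarized as S(90), the fraction of kinases inhibited by more than 90%.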

Test [7] concerns the target T2, Ephrin type-A receptor 8 (Homo sapiens) (UniProt P29322).
T2 sequence (whole entry): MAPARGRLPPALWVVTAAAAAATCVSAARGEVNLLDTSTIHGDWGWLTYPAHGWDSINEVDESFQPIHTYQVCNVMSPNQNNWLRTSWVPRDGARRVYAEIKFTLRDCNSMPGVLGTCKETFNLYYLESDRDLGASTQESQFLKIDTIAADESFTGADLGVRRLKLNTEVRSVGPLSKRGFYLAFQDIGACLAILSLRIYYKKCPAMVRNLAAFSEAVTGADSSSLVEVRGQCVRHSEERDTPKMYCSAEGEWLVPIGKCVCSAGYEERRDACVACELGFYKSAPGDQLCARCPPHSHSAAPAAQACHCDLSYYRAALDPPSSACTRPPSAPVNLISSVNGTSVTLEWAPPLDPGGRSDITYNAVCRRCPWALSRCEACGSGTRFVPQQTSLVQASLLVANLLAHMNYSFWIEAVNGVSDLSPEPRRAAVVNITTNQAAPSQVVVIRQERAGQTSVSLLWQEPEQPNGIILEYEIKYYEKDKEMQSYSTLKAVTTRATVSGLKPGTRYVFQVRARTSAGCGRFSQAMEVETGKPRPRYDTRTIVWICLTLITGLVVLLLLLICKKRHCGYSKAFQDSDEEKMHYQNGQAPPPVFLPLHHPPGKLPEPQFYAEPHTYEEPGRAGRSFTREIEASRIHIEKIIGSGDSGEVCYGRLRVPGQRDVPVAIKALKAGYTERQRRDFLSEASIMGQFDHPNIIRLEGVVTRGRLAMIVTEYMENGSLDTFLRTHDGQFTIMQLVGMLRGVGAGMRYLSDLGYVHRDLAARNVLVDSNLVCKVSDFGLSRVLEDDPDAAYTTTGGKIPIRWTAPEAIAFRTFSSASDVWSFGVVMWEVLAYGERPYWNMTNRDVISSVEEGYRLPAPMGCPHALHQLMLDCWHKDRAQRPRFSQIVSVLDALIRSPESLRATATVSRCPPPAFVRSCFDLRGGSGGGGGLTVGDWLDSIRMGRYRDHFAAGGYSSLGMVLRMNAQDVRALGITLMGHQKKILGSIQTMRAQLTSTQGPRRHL
Put plainly: Inhibition of EPHA8 at 1 uM. The gist of the method:
as §2

Sequence of Calcium/calmodulin-dependent protein kinase type 1D (Homo sapiens) (Q8IU85 whole entry, looked up): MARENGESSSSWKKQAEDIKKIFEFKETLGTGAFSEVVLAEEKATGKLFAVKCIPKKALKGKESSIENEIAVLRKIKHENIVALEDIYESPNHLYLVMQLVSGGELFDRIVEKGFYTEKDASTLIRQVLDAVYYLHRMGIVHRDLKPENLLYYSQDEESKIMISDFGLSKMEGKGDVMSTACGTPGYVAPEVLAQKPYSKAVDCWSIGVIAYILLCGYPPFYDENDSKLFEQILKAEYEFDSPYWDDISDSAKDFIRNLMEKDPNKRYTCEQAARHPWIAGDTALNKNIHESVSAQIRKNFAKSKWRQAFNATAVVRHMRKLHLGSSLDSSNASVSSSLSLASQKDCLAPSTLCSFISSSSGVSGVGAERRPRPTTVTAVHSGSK

As for `FC(F)(F)c1ccc(Cl)cc1CN1CCNc2ncc(-c3ccnc(N4CCNCC4)c3)cc21`, the inhibition – broadly, how much of the control response was suppressed – is less than 50% in test [1]; less than 50% in test [2]; 74% in test [3]; less than 50% in test [4]; less than 50% in test [5]; less than 50% in test [6]. The compound also displayed an inhibition in test [7] of less than 50%.

For `CN1CCN(c2ccc(-c3cnc4c(c3)N(Cc3cc(Cl)ccc3Cl)CCN4)cn2)CC1`, the inhibition in test [1], in test [2], in test [3], in test [4], in test [5] and in test [6] was less than 50% in each case. Also, the inhibition in test [7] is less than 50%.

As for `COC1CCN(C(=O)c2ccc(-c3cnc4c(c3)N(Cc3cc(Cl)ccc3C(F)(F)F)CCN4)cc2)CC1`, the inhibition in test [3], in test [4], in test [5], in test [6] and in test [7] was less than 50% each time.

Regarding `O=C(c1ccc(-c2cnc3c(c2)N(Cc2cc(Cl)ccc2C(F)(F)F)CCN3)cc1)N1CCCCC1`, the inhibition in test [3], in test [4], in test [5], in test [6] and in test [7] was less than 50% each time.

With `O=C(O)c1ccc(-c2cnc3c(c2)N(Cc2cc(Cl)ccc2C(F)(F)F)CCN3)cc1`, the inhibition in test [3], in test [4], in test [5], in test [6] and in test [7] was less than 50% throughout.

Consider `CN1CCN(c2ccc(-c3cnc4c(c3)N(Cc3cc(F)ccc3F)CCN4)cn2)CC1`, for which the inhibition in test [1], in test [2], in test [3], in test [4], in test [5] and in test [6] was less than 50% each time. This compound displayed an inhibition in test [7] of less than 50%.

For the compound `O=C(c1ccc(-c2cnc3c(c2)N(Cc2cc(Cl)ccc2C(F)(F)F)CCN3)cc1)N1CCC(N2CCCC2)CC1`, the inhibition in test [3], in test [4], in test [5], in test [6] and in test [7] was less than 50% each time.

Consider `CN1CCN(c2ccc(-c3cnc4c(c3)N(Cc3c(F)ccc(F)c3Cl)CCN4)cn2)CC1`, for which the inhibition in test [1], in test [2], in test [3], in test [4], in test [5] and in test [6] was less than 50% throughout. In addition, the inhibition in test [7] was less than 50%.

Regarding `CC(=O)N1CCN(c2cc(-c3cnc4c(c3)N(Cc3cc(Cl)ccc3C(F)(F)F)CCN4)ccn2)CC1`, the inhibition in test [1], in test [2], in test [3], in test [4], in test [5] and in test [6] was less than 50% in each case. Also, in test [7], the inhibition is less than 50%.

For `CN1CCN(c2ccc(-c3cnc4c(c3)N(Cc3cc(Cl)ccc3C(F)(F)F)CCN4)cn2)CC1`, the inhibition is less than 50% in test [1]; less than 50% in test [2]; 90% in test [3]; less than 50% in test [4]; less than 50% in test [5]; less than 50% in test [6]. The inhibition in test [7] is less than 50%.
